Results gathered from unrelated publications.
In brackets after ≈: the same amount, converted by molar mass.

With `Cc1cc(NC2Cc3cc(F)c(F)cc3C2)n2nc(C(C)(F)F)nc2n1` the EC50 was 21 nM (Plasmodium falciparum; parasite growth; HB3; drug-resistant strain, blood stage).
The EC50 of `O=C1C(O)=C([C@H]2CC[C@H](c3ccc(Cl)cc3)CC2)C(=O)c2ccccc21` is reported as 0.45 nM (Plasmodium falciparum; parasite growth, SYBR Green; 3D7).
`CC(C(=O)N1CCCC1)c1cccc(C(OC(=O)N2CCCC2)c2ccccc2)c1` (centres unmarked) gave an IC50 of 41000 nM (L1210; cell growth or viability; 48 h).
The MIC of `NNC(=O)c1ccncc1` is reported as 6.3 µg/mL (≈ 45.9 µM) (Mycolicibacterium aurum; microbial growth, agar dilution).
With `CONC(=O)OC(c1ccccc1)c1cccc(C(C)C(=O)NOC)c1` (centres unmarked) the IC50 was 10000 nM (FM3A; cell growth or viability; 48 h).
`c1csc(-c2nnc3sc(Cc4ccc5c(c4)CCCC5)nn23)c1` has an EC50 of greater than 12500 nM (Plasmodium falciparum; parasite growth, SYBR Green; 3D7; 72 h).
`CCCCCCCCCCOc1cc2c(O)c(C(=O)OCC)cnc2cc1OCC` gave an IC50 of less than 5.7 nM (Plasmodium falciparum; parasite growth, SYBR Green; DD2; blood stage).
`CC(C(=O)NCC1CCCCC1)c1cccc(C(OC(=O)NCC2CCCCC2)c2ccccc2)c1` (centres unmarked) has an IC50 of 11000 nM (L1210; cell growth or viability; 48 h).
With `N.N.[Cl][Pt][Cl]` the GI50 was 6.8 µg/mL (COLO 205; cell growth or viability, ATP luminescence).
`Nc1ccc(C(=O)O)c(O)c1` has an MIC of 0.125 µg/mL (≈ 0.816 µM) (Mycobacterium tuberculosis variant bovis; microbial growth; BCG).
For `C[C@]1(O)CC[C@@]2(C)[C@@H](CC[C@@H]3[C@@H]2CC[C@]2(C)[C@@H]([N+](=O)[O-])CC[C@@H]32)C1`, the ED50 was greater than 100 mg/kg (6 Hz seizures; mouse; intraperitoneal).
The EC50 of `Cc1nc(Nc2ccc(C)c(Cl)c2)c2c(C)noc2n1` is reported as 336 nM (Plasmodium falciparum; parasite growth, SYBR Green; 3D7).
`C[C@]12CC[C@@H](O)C[C@@H]1CC[C@@H]1[C@@H]2CC[C@]2(C)[C@@H]([N+](=O)[O-])CC[C@@H]12` has an ED50 of 5.3 mg/kg (6 Hz seizures; mouse; intraperitoneal).
`CCc1nc2nc(C)cc(Nc3cc(C)cc(C)c3)n2n1` has an EC50 of 96.5 nM (Plasmodium falciparum; parasite growth, SYBR Green; 3D7).
